Values after ≈ are worked out from the molar mass of the structure shown.
Legend:
Type in all cases: functional
Mycobacterium avium [1] = assay: Minimum Inhibitory Concentration against clinical isolates of Mycobacterium avium complex ATCC 49601
Outline: (§1)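 Broth macrodilution in tubes of modified Middlebrook 7H10 broth (agar and malachite green omitted) with 10% OADC and 0.05% Tween 80 at pH 5.8. Cultures were grown 3 days at 37 °C on a rotary shaker, then diluted with 7H10 broth to 1 Klett unit/mL. Stocks were made in water or DMSO and filter-sterilised; 2-fold serial dilutions were tested. Tubes shaken 7–10 days at 37 °C, with a drug-free control. MIC = lowest concentration (μg/mL) with no visible turbidity.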

Mycobacterium kansasii = assay: Minimum Inhibitory Concentration against clinical isolates of Mycobacterium kansasii S
Outline: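 Grown 3 days at 37 °C on a rotary shaker in modified Middlebrook 7H10 broth (agar and malachite green omitted) with 10% OADC and 0.05% Tween 80. Diluted to 1 Klett unit/mL. Tubes held serial 2-fold dilutions in 7H10 broth at pH 5.8, from stocks in water or DMSO, and were shaken at 37 °C for 7–10 days with a drug-free control. MIC was the lowest concentration with no visible turbidity.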

[2] = tested on: Mycobacterium tuberculosis; assay: Minimum Inhibitory Concentration against Mycobacterium tuberculosis ATCC 27294; outline: as §1
[3] = tested on: Mycobacterium tuberculosis; assay: Minimum Inhibitory Concentration against Mycobacterium tuberculosis ATCC 35801; outline: as §1
Mycobacterium avium [4] = assay: Minimum Inhibitory Concentration in clinical isolates against Mycobacterium avium complex 101; outline: as §1
Mycobacterium avium [5] = assay: Minimum Inhibitory Concentration in clinical isolates against Mycobacterium avium complex ATCC 49601; outline: as §1
[6] = Mycobacterium tuberculosis, ATCC 27294, read-out: MIC

| SMILES | MIC (Mycobacterium avium [1]) [µg/mL] | MIC (Mycobacterium kansasii) [µg/mL] | MIC [2, 6] [µg/mL] | MIC [3] [µg/mL] | MIC (Mycobacterium avium [4]) [µg/mL] | MIC (Mycobacterium avium [5]) [µg/mL] | MIC [2] [µg/mL] |
| --- | --- | --- | --- | --- | --- | --- | --- |
| CCCCCCCC(C)OC(=O)c1cnc(Cl)cn1 (centres undefined) | 32 (≈ 112 µM) | < 0.03 | 1 (≈ 3.51 µM) | 0.5 (≈ 1.76 µM) | 32 (≈ 112 µM) | – | – |
| CCCCCCCCC(C)(CCCC)OC(=O)c1cnc(Cl)cn1 (centres undefined) | > 64 | 16 (≈ 45.1 µM) | 16 (≈ 45.1 µM) | 16 (≈ 45.1 µM) | > 64 | – | – |
| CCCCCCCCCOC(=O)c1cnc(C)cn1 | 32 (≈ 121 µM) | 2 (≈ 7.57 µM) | 1 (≈ 3.78 µM) | 1 (≈ 3.78 µM) | 64 (≈ 242 µM) | – | – |
| CCCCCC(C)OC(=O)c1cnc(Cl)cn1 (centres undefined) | 32 (≈ 125 µM) | < 0.125 | 0.06 (≈ 0.234 µM) | 0.5 (≈ 1.95 µM) | 32 (≈ 125 µM) | – | – |
| Cc1cnc(C(=O)O)cn1 | – | 1020 (≈ 7410 µM) | 64 (≈ 463 µM) | 64 (≈ 463 µM) | 1020 (≈ 7410 µM) | > 1020 | – |
| O=C(O)c1cnc(Cl)cn1 | – | 64 (≈ 404 µM) | 64 (≈ 404 µM) | 64 (≈ 404 µM) | – | > 1020 | – |
| O=C(Oc1ccc(F)cc1)c1cnccn1 | – | 64 (≈ 293 µM) | 32 (≈ 147 µM) | – | 128 (≈ 587 µM) | 128 (≈ 587 µM) | 32 (≈ 147 µM) |
| CCCCCCCCCCCC(C)OC(=O)c1cnc(Cl)cn1 (centres undefined) | 32 (≈ 93.9 µM) | 0.06 (≈ 0.176 µM) | 2 (≈ 5.87 µM) | 0.5 (≈ 1.47 µM) | 256 (≈ 751 µM) | – | – |
| NC(=O)c1cnccn1 [PYRAZINAMIDE] | – | 2050 (≈ 16600 µM) | 16 (≈ 130 µM) | 32 (≈ 260 µM) | > 2050 | > 2050 | – |
| O=C(O)c1cnccn1 [PYRAZINOIC ACID] | – | 256 (≈ 2060 µM) | 32 (≈ 258 µM) | 32 (≈ 258 µM) | > 1020 | > 1020 | – |

From ChEMBL document CHEMBL1128446, “Pyrazinoic acid esters with broad spectrum in vitro antimycobacterial activity” (1995)
